18 molecules from ChEMBL document CHEMBL4130391, “Novel methyl indolinone-6-carboxylates containing an indole moiety as angiokinase inhibitors” (Eur J Med Chem, 2017) can be followed below.

The structures appear in SMILES notation. A value given as a limit tells only on which side of the number the result lay.

For series [1], the target named is T1, Vascular endothelial growth factor receptor 2 (Homo sapiens, UniProt P35968). Description: Inhibition of N-terminal biotinylated DYKDDDDK tagged human VEGFR2 (790 to 1356 end residues) cytoplasmic domain expressed in baculovirus expression system preincubated for 10 mins followed by fluorescein amidite-labelled peptide substrate addition measured after 1 hr by mobility shift assay.

Series [2] addresses Platelet-derived growth factor receptor beta (Homo sapiens, UniProt P09619). Put plainly: Inhibition of N-terminal GST tagged human PDGFRbeta (557 to 1106 end residues) cytoplasmic domain expressed in baculovirus expression system preincubated for 10 mins followed by fluorescein amidite-labelled peptide substrate addition measured after 1 hr by mobility shift assay. The method, boiled down: (§1)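 Enzyme and compound were preincubated for 10 min at room temperature. FAM-labelled peptide plus ATP was then added and reacted 1 h at 28°C, stopped with EDTA buffer, and run in duplicate. Inhibition = (max − conversion)/(max − min) × 100.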

Series [3] has as its system A549. Description: Antiproliferative activity against human A549 cells after 72 hrs by MTT assay. The format is functional, cell-based. As to conditions: A549, 72 h. Background: Tetrazolium dyes change colour on reduction, which living cells bring about.
Series [4] concerns MCF7. Put plainly: Antiproliferative activity against human MCF7 cells after 72 hrs by MTT assay. It counts as functional, cell-based. The note with it: MCF7, 72 h.
The test system of series [5] is HT-29. Put plainly: Antiproliferative activity against human HT-29 cells after 72 hrs by MTT assay. The format is functional, cell-based. As to conditions: HT-29, 72 h.
Series [6] deals with T1, Vascular endothelial growth factor receptor 2. Description: Inhibition of N-terminal biotinylated DYKDDDDK tagged human VEGFR2 (790 to 1356 end residues) cytoplasmic domain expressed in baculovirus expression system at 1 uM preincubated for 10 mins followed by fluorescein amidite-labelled peptide substrate addition measured after 1 hr by mobility shift assay relative to control. A digest of the protocol:
as §1

The subject of series [7] is HEK-293T. Put plainly: Cytotoxicity against HEK293T cells assessed as reduction in cell viability at 10 uM after 72 hrs by MTT assay. The format is cell-based. The note with it: human. The method, boiled down: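 HEK293T cells, about 4 × 10^3 per well, were grown in MEM with 10% FBS at 37°C in 5% CO2 for 24 h. Cells were then exposed to compound for 72 h. MTT was added at 5 µg/mL final for 4 h at 37°C and the formazan dissolved in DMSO. Absorbance was read at 492 nm with 630 nm as reference.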

Series [8] relates to HUVEC. Put plainly: Induction of apoptosis in HUVEC assessed as early apoptotic cells at 0.3 uM measured after 48 hrs by Annexin-V-FITC/propidium iodide staining based flow cytometry (reference value: 1.78 %). The format is functional, Homo sapiens. A general note: Flow cytometry measures light scatter and fluorescence of single cells or particles in a stream.
The subject of series [9] is HUVEC. Description: Induction of apoptosis in HUVEC assessed as late apoptotic cells at 0.3 uM measured after 48 hrs by Annexin-V-FITC/propidium iodide staining based flow cytometry (reference value: 5.79 %). It counts as functional, Homo sapiens.
Series [10] has as its system HUVEC. Put plainly: Induction of apoptosis in HUVEC assessed as early apoptotic cells at 1 uM measured after 48 hrs by Annexin-V-FITC/propidium iodide staining based flow cytometry (reference value: 1.78 %). The format is functional, Homo sapiens.
For series [11], the system named is HUVEC. Put plainly: Induction of apoptosis in HUVEC assessed as late apoptotic cells at 1 uM measured after 48 hrs by Annexin-V-FITC/propidium iodide staining based flow cytometry (reference value: 5.79 %). It counts as functional, Homo sapiens.
For series [12], the system named is HUVEC. Description: Induction of apoptosis in HUVEC assessed as early apoptotic cells at 3 uM measured after 48 hrs by Annexin-V-FITC/propidium iodide staining based flow cytometry (reference value: 1.78 %). The format is functional, Homo sapiens.
In series [13] the test system is HUVEC. Put plainly: Induction of apoptosis in HUVEC assessed as late apoptotic cells at 3 uM measured after 48 hrs by Annexin-V-FITC/propidium iodide staining based flow cytometry (reference value: 5.79 %). The format is functional, Homo sapiens.
For series [14], the system named is HT-29. Put plainly: Induction of apoptosis in human HT-29 cells assessed as early apoptotic cells at 0.3 uM measured after 48 hrs by Annexin-V-FITC/propidium iodide staining based flow cytometry (reference value: 0.99 %). It counts as functional.
Series [15] deals with HT-29. Description: Induction of apoptosis in human HT-29 cells assessed as late apoptotic cells at 0.3 uM measured after 48 hrs by Annexin-V-FITC/propidium iodide staining based flow cytometry (reference value: 10.60 %). The format is functional.
Series [16] deals with HT-29. Description: Induction of apoptosis in human HT-29 cells assessed as early apoptotic cells at 1 uM measured after 48 hrs by Annexin-V-FITC/propidium iodide staining based flow cytometry (reference value: 0.99 %). It counts as functional.
The test system of series [17] is HT-29. Put plainly: Induction of apoptosis in human HT-29 cells assessed as late apoptotic cells at 1 uM measured after 48 hrs by Annexin-V-FITC/propidium iodide staining based flow cytometry (reference value: 10.60 %). It counts as functional.
Series [18] has as its system HT-29. Description: Induction of apoptosis in human HT-29 cells assessed as early apoptotic cells at 3 uM measured after 48 hrs by Annexin-V-FITC/propidium iodide staining based flow cytometry (reference value: 0.99 %). It counts as functional.
Series [19] concerns HT-29. Put plainly: Induction of apoptosis in human HT-29 cells assessed as late apoptotic cells at 3 uM measured after 48 hrs by Annexin-V-FITC/propidium iodide staining based flow cytometry (reference value: 10.60 %). The format is functional.
Series [20] deals with MCF7. Put plainly: Induction of apoptosis in human MCF7 cells assessed as early apoptotic cells at 0.3 uM measured after 48 hrs by Annexin-V-FITC/propidium iodide staining based flow cytometry (reference value: 1.32 %). It counts as functional.
Series [21] relates to MCF7. Description: Induction of apoptosis in human MCF7 cells assessed as late apoptotic cells at 0.3 uM measured after 48 hrs by Annexin-V-FITC/propidium iodide staining based flow cytometry (reference value: 13.68 %). It counts as functional.
Series [22] has as its system MCF7. Description: Induction of apoptosis in human MCF7 cells assessed as early apoptotic cells at 1 uM measured after 48 hrs by Annexin-V-FITC/propidium iodide staining based flow cytometry (reference value: 1.32 %). The format is functional.
The test system of series [23] is MCF7. Description: Induction of apoptosis in human MCF7 cells assessed as late apoptotic cells at 1 uM measured after 48 hrs by Annexin-V-FITC/propidium iodide staining based flow cytometry (reference value: 13.68 %). The format is functional.
Series [24] has as its system MCF7. Put plainly: Induction of apoptosis in human MCF7 cells assessed as early apoptotic cells at 3 uM measured after 48 hrs by Annexin-V-FITC/propidium iodide staining based flow cytometry (reference value: 1.32 %). It counts as functional.
Series [25] has as its system MCF7. Put plainly: Induction of apoptosis in human MCF7 cells assessed as late apoptotic cells at 3 uM measured after 48 hrs by Annexin-V-FITC/propidium iodide staining based flow cytometry (reference value: 13.68 %). The format is functional.
Series [26] has as its system HUVEC. Put plainly: Induction of apoptosis in HUVEC measured after 48 hrs by Annexin-V-FITC/propidium iodide staining based flow cytometry. The format is functional, cell-based. As to conditions: Homo sapiens.
Series [27] addresses Fibroblast growth factor receptor 1 (Homo sapiens, UniProt P11362). Description: Inhibition of N-terminal GST tagged human FGFR1 (398 to 822 end residues) cytoplasmic domain expressed in baculovirus expression system preincubated for 10 mins followed by fluorescein amidite-labelled peptide substrate addition measured after 1 hr by mobility shift assay.

T1 sequence (P35968 whole entry, the tested form may be a part): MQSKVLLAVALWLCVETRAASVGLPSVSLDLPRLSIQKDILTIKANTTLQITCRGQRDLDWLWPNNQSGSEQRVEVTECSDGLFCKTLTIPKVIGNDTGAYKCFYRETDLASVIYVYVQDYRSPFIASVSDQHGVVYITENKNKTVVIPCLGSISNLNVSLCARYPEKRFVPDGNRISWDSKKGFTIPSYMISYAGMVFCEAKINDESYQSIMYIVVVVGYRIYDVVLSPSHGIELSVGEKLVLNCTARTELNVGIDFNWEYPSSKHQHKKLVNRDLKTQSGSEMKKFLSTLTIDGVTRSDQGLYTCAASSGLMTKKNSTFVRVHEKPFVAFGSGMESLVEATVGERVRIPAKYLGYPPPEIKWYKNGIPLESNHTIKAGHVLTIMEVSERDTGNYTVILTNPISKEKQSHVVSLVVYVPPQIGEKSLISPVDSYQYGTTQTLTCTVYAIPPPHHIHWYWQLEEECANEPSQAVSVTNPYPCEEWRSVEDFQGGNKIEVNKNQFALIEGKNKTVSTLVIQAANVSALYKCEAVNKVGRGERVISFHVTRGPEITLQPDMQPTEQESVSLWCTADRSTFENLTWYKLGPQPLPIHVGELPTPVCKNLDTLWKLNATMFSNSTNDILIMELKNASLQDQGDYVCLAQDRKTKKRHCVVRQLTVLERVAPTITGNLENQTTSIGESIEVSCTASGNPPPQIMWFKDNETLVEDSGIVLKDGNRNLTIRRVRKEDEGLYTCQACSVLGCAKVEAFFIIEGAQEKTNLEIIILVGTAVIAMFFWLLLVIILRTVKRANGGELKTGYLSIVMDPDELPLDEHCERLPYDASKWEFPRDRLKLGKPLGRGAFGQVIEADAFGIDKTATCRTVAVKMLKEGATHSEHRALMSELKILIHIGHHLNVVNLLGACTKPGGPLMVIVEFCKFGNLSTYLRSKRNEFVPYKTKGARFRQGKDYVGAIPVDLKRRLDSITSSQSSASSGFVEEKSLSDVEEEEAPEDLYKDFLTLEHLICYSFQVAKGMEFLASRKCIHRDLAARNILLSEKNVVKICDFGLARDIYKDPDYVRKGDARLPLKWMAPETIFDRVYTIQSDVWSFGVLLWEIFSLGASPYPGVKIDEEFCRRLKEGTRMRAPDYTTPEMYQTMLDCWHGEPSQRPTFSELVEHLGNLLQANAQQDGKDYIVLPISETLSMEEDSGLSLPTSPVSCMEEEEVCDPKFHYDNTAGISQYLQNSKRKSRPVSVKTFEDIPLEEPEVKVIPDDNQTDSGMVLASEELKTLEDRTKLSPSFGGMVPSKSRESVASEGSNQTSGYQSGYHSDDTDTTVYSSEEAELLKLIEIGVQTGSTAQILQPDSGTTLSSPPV
Platelet-derived growth factor receptor beta, sequence (P09619 whole entry, the tested form may be a part): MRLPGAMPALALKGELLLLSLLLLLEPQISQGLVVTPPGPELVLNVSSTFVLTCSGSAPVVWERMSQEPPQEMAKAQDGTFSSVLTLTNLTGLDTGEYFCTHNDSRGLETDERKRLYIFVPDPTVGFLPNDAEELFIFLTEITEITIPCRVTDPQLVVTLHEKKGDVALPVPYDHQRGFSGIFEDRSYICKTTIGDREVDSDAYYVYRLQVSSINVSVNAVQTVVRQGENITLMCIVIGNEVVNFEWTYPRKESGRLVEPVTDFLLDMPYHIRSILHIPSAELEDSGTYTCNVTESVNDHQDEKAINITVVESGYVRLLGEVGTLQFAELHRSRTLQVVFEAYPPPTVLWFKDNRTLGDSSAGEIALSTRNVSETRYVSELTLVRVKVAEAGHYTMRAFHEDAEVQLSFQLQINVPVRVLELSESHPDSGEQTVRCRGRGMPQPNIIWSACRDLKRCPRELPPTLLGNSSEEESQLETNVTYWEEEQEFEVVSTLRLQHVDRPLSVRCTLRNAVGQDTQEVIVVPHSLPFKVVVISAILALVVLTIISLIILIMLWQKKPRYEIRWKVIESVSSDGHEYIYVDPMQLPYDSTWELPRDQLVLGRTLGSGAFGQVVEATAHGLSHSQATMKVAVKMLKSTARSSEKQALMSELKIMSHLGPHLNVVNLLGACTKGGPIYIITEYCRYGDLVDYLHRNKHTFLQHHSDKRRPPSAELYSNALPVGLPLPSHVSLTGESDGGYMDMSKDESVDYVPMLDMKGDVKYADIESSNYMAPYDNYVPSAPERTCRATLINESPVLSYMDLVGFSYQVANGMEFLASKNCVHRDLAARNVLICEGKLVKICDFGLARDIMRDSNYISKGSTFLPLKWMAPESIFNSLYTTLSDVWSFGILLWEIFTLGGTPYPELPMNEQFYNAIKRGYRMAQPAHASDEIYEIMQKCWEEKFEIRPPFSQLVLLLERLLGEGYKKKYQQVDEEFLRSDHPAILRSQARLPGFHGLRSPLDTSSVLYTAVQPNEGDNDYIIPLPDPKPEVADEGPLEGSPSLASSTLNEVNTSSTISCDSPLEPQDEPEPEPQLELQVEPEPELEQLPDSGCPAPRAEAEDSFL
Fibroblast growth factor receptor 1, sequence (P11362 whole entry, the tested form may be a part): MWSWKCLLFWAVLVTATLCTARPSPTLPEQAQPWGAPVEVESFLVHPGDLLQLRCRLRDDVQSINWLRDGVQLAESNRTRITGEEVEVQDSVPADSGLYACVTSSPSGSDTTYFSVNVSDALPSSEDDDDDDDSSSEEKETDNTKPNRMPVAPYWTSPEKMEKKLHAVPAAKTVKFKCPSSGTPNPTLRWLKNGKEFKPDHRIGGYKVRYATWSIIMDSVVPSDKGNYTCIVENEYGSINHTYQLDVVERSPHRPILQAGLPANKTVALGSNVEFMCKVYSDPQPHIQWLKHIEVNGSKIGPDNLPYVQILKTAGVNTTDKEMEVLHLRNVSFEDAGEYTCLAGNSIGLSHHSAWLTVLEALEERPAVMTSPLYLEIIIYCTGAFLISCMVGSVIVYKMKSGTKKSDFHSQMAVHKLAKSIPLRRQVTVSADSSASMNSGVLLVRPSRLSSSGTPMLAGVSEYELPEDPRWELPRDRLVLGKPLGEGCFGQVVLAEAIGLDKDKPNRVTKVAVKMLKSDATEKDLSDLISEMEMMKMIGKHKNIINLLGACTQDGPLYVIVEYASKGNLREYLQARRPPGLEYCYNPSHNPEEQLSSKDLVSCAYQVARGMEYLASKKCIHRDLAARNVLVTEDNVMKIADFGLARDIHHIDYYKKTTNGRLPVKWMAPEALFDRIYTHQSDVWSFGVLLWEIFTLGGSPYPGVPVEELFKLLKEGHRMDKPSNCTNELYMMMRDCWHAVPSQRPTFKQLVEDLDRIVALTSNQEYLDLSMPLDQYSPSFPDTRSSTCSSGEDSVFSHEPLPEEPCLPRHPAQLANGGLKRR

By IC50 is commonly meant the concentration needed to halve the response being measured. With `COC(=O)c1ccc2c(c1)NC(=O)/C2=C(\Nc1ccc2nc(CN(C)C)oc2c1)c1ccccc1`, the IC50 was over 1000 nM in series [1], over 500 nM in series [2] and over 100000 nM in series [3].
Take `COC(=O)c1ccc2c(c1)NC(=O)/C2=C(\Nc1ccc2c(c1)c(CN(C)C)cn2C(C)C)c1ccccc1`: the IC50 in series [2] is 49.2 nM; in series [3] it was 4320 nM; in series [4], 5670 nM; in series [5], 250 nM.
In the case of `COC(=O)c1ccc2c(c1)NC(=O)/C2=C(\Nc1ccc2[nH]c(C(=O)N(C)C)cc2c1)c1ccccc1`, the IC50 was over 1000 nM in series [1], over 100000 nM in series [3] and over 100000 nM in [5].
The term inhibition denotes the relative decrease from the control value, in per cent. For the molecule `COC(=O)c1ccc2c(c1)NC(=O)/C2=C(\Nc1ccc2nc(CN3CCN(C)CC3)oc2c1)c1ccccc1`, the inhibition in series [6] is 79%. In addition, the IC50 in series [2] is 116 nM; in series [3] it was over 100000 nM.
The matching figures for `COC(=O)c1ccc2c(c1)NC(=O)/C2=C(\Nc1ccc2[nH]cc(CN3CCN(C)CC3)c2c1)c1ccccc1`: 59%, 135 nM and 7400 nM.
`COC(=O)c1ccc2c(c1)NC(=O)/C2=C(\Nc1ccc2c(c1)cc(C(=O)N1CCN(C)CC1)n2C)c1ccccc1`: the half-maximal inhibitory concentration (IC50) in series [2] worked out at 44.2 nM; in series [3], 75200 nM; in series [5], 1100 nM.
With `COC(=O)c1ccc2c(c1)NC(=O)/C2=C(\Nc1ccc2c(c1)nc(CN(C)C)n2C)c1ccccc1`, the IC50 in series [2] is 45.5 nM; in series [3] it was over 100000 nM; in [4] it was over 100000 nM; in [5], 89900 nM.
Take `CCn1c(C(=O)N2CCN(C)CC2)cc2cc(N/C(=C3\C(=O)Nc4cc(C(=O)OC)ccc43)c3ccccc3)ccc21`: the results for the IC50 in series [2], in series [3] and in series [5] were 39 nM, 11900 nM and 2190 nM, respectively.
`COC(=O)c1ccc2c(c1)NC(=O)/C2=C(\Nc1ccc2c(c1)nc(CN1CCN(C)CC1)n2C)c1ccccc1`: the IC50 in series [2] was determined as 61 nM; in series [3], 40500 nM; in series [4], 22500 nM; in series [5] it was 700 nM.
Take `COC(=O)c1ccc2c(c1)NC(=O)/C2=C(\Nc1ccc(N(C)C(=O)CN2CCN(C)CC2)cc1)c1ccccc1` [NINTEDANIB]: the IC50 in series [3] worked out at 22600 nM; in series [4], 8280 nM; in series [5], 830 nM.
On to `COC(=O)c1ccc2c(c1)NC(=O)/C2=C(\Nc1ccc2[nH]c(CN3CCN(C)CC3)cc2c1)c1ccccc1`, for which the IC50 in [2] is 92.7 nM; in [3], 39100 nM; in [4], 3270 nM; in [5] it was 320 nM.
Consider `COC(=O)c1ccc2c(c1)NC(=O)/C2=C(\Nc1ccc2[nH]c(CN(C)C)cc2c1)c1ccccc1`, for which the IC50 in series [3] worked out at 16400 nM; in series [4] it was 2320 nM; in [5], 980 nM.
On to `COC(=O)c1ccc2c(c1)NC(=O)/C2=C(\Nc1ccc2[nH]c(C(=O)N3CCN(C)CC3)cc2c1)c1ccccc1`, for which the IC50 in series [2] came out at 22 nM; in [3], 2990 nM; in series [4], 1560 nM; in series [5], 1170 nM; in [27], 1510 nM. Besides, the Activity entry in [7] is on record as “Non-Toxic”; in series [8], 5.68%; in series [9], 17.62%; in [10], 3.97%; in series [11], 77.6%; in series [12], 1.51%. Besides, the Activity is on record as 93.77% in [13]; 2.31% in [14]; 14.15% in series [15]; 0.44% in series [16]; 74.82% in [17]; 0.05% in series [18]. For the same molecule, the Activity is given as 98.81% in [19]; 1.27% in series [20]; 18.25% in series [21]; 0.65% in series [22]; 34.43% in series [23]; 0.28% in series [24]. The Activity is 94.04% in series [25] and “Dose-dependent effect” in series [26].
`COC(=O)c1ccc2c(c1)NC(=O)/C2=C(\Nc1ccc2[nH]cc(CN(C)C)c2c1)c1ccccc1`: the IC50 in series [1] was over 1000 nM; in [2], 60.7 nM; in series [3], 2270 nM; in series [4], 3940 nM; in series [5], 130 nM.
`COC(=O)c1ccc2c(c1)NC(=O)/C2=C(\Nc1ccc2c(c1)c(CN(C)C)cn2C)c1ccccc1`: the IC50 was determined as 64.6 nM in [2], 6010 nM in series [3], 2280 nM in series [4] and 460 nM in [5].
In the case of `COC(=O)c1ccc2c(c1)NC(=O)/C2=C(\Nc1ccc2[nH]cc(CN3CCOCC3)c2c1)c1ccccc1`, in series [2], the IC50 stood at 242 nM.
For `COC(=O)c1ccc2c(c1)NC(=O)/C2=C(\Nc1ccc2c(c1)c(CN1CCN(C)CC1)cn2C)c1ccccc1`, the IC50 in series [1] was over 1000 nM; in [2], 91.7 nM; in series [3], 6150 nM; in series [4] it was 4010 nM; in series [5] it was 870 nM.
Turning to `CCn1cc(CN(C)C)c2cc(N/C(=C3\C(=O)Nc4cc(C(=O)OC)ccc43)c3ccccc3)ccc21`, the IC50 in series [2] came to 34.3 nM; in series [3], 7630 nM; in [4] it was 5530 nM; in series [5], 6790 nM.
